The source made the active and inactive calls. No cut-off for these calls is given here.
Assays:
[1] = target: LL-diaminopimelate aminotransferase, chloroplastic (Arabidopsis thaliana, UniProt Q93ZN9); test: Inhibition of Arabidopsis thaliana LL-DAP-AT expressed in Escherichia coli by aminobenzaldehyde-based assay
Procedure, shortened: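 His6-tagged A. thaliana LL-DAP-AT (0.0043 mg/mL final) in 1 mL cuvettes with 100 mM HEPES-KOH pH 7.6, 8.5 mM 2-OG, 7 mM OAB and 2.0 mM LL-DAP. Inhibitor at 5–200 µM final, added in 50 µL DMSO. A440 followed for 200 min, read every 2 min.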

[2] = target: LL-diaminopimelate aminotransferase, chloroplastic (Arabidopsis thaliana) (UniProt Q93ZN9); test: Inhibition of Arabidopsis thaliana LL-DAP-AT expressed in Escherichia coli at 10 uM by aminobenzaldehyde-based assay
Sequence of LL-diaminopimelate aminotransferase, chloroplastic (Arabidopsis thaliana) (Q93ZN9 whole entry): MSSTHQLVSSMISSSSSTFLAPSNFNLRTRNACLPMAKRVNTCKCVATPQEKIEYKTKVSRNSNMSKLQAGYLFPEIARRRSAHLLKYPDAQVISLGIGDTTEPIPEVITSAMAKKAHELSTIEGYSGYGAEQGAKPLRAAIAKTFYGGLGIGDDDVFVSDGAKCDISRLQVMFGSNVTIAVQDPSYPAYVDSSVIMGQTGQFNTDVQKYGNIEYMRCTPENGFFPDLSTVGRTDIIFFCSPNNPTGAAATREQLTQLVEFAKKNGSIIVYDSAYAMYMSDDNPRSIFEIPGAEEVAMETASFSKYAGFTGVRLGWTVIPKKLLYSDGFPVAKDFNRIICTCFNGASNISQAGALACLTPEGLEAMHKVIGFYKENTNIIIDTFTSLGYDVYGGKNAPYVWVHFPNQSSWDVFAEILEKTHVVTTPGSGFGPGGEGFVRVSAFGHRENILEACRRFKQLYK
Procedure, shortened: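 Robotic 96-well screen against C-terminal His6-tagged A. thaliana LL-DAP-AT (0.0043 mg/mL final) in 100 mM HEPES-KOH pH 7.6, with 8.5 mM 2-oxoglutarate, 7 mM OAB and 2.0 mM LL-DAP final. Inhibitor 10 µM final in DMSO, assuming MW 500. Absorbance at 440 nm read in triplicate before enzyme addition and after 3 h at room temperature. Activity taken relative to no-inhibitor wells; no-enzyme wells served as blank.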

[3] = target: LL-diaminopimelate aminotransferase, chloroplastic (Arabidopsis thaliana) (UniProt Q93ZN9); test: Inhibition of Arabidopsis thaliana LL-DAP-AT expressed in Escherichia coli assessed as time dependent type of inhibition by aminobenzaldehyde-based assay
Procedure, shortened: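 Recombinant C-terminal His6-tagged enzyme (0.043 mg/mL, 100 µL) preincubated with 50 µL inhibitor (stock chosen from IC50 measurements) for six different times. Mixture then added to 850 µL substrate buffer: 100 mM HEPES-KOH pH 7.6, 2-oxoglutarate, 2-aminobenzaldehyde, racemic DAP. Absorbance at 440 nm recorded for 200 min. Percentage inhibition compared across preincubation times; no-inhibitor and no-enzyme controls included.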

[4] = target: LL-diaminopimelate aminotransferase, chloroplastic (Arabidopsis thaliana) (UniProt Q93ZN9); test: Inhibition of Arabidopsis thaliana LL-DAP-AT expressed in Escherichia coli assessed as time independent type of inhibition by aminobenzaldehyde-based assay
Procedure, shortened: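 Enzyme (100 µL) and inhibitor (50 µL) were preincubated for six different times, then added to 850 µL of OAB-coupled substrate buffer. Inhibitor level was chosen from the IC50. A440 recorded as in the IC50 assay, with positive and no-enzyme controls. Time independence was judged by whether percent inhibition changed with preincubation time.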

Salmonella typhimurium = test: Antimicrobial activity against Salmonella Typhimurium ATCC 23564 at <200 ug/mL; format: functional, organism-based; conditions: Salmonella enterica subsp. enterica serovar Typhimurium
Procedure, shortened: (§1)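 Soft agar overlay (0.75% w/v) seeded with 1% overnight culture of indicator strain, poured over 1.5% w/v solid agar; LB medium for Gram-negative, M17 for Gram-positive. 10 µL of test solution spotted and air-dried, with solvent controls (acetonitrile or methanol). Incubated overnight, 37 °C Gram-negative, 30 °C Gram-positive; scored for growth-inhibition halos.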

Pseudomonas aeruginosa = test: Antimicrobial activity against Pseudomonas aeruginosa ATCC 15442 at <200 ug/mL; format: functional, organism-based; procedure, shortened: as §1
Carnobacterium divergens = test: Antimicrobial activity against Carnobacterium divergens LV13 at <200 ug/mL; format: functional, organism-based; procedure, shortened: as §1
Escherichia coli = test: Antimicrobial activity against Escherichia coli DH5alpha at <200 ug/mL; format: functional, organism-based; procedure, shortened: as §1
Staphylococcus aureus = test: Antimicrobial activity against Staphylococcus aureus ATCC 25923 at <200 ug/mL; format: functional, organism-based; procedure, shortened: as §1

Sequence of LL-diaminopimelate aminotransferase, chloroplastic (Q93ZN9 whole entry): as above

| Structure (SMILES) | IC50 ([1]; read-out: IC50) [µM] | inhibition [2] [%] | also measured |
| --- | --- | --- | --- |
| CN1C(=O)C(=Cc2cccn2-c2cccc([N+](=O)[O-])c2)C(=O)N(C)C1=O | > 200 | 13 |  |
| O=C1NC(=S)S/C1=C\c1ccccc1O | > 200 |  |  |
| Cc1ccc(OCCn2c(C=C3C(=O)NC(=O)NC3=O)cc3ccccc32)cc1C | 99 | 28 |  |
| C=CCN1C(=O)/C(=C2/C(=O)N(S(=O)(=O)c3ccc(OC)cc3)c3ccccc32)SC1=S | 194 | 18 |  |
| C/C(=N\NC(=O)c1cc(C2CC2)n[nH]1)c1ccc(C)cc1 | > 200 | 14 |  |
| COc1ccc(C=C2C(=O)NC(=S)NC2=O)cc1OCc1ccccc1Cl | 121 | 48 |  |
| O=C(Cn1c(/C=C2/C(=O)NC(=S)N(c3ccccc3)C2=O)cc2ccccc21)Nc1ccccc1 | 33 | 45 | inhibition [3]: Active |
| Cc1ccsc1/C=C1\SC(=S)N(C(C)c2ccccc2)C1=O (stereo unspecified) | 127 | 13 |  |
| CCN1C(=O)/C(=C/c2cc(Cc3ccccc3Cl)ccc2O)SC1=S | 46 | 13 | inhibition [4]: Active |
| COc1ccc(OC)c(Nc2nc3ccccc3nc2NS(=O)(=O)c2cccc([N+](=O)[O-])c2)c1 | 153 | 13 |  |
| COc1ccccc1N1C(=O)/C(=C\c2cc3ccccc3n2Cc2ccccc2)C(=O)NC1=S | 62 | 20 |  |
| CC(=O)c1ccc(Nc2nc(-c3cc4ccccc4oc3=O)cs2)cc1 | > 200 | 16 |  |
| COc1ccc(/C=C2/C=C(c3ccccc3)OC2=O)c(OC)c1 | 159 | 14 |  |
| CN(C)c1ccc(/C=C2\SC(=S)NC2=O)cc1 | 127 |  |  |
| CCN1C(=O)/C(=C/c2ccc(Cl)cc2)SC1=S | 200 |  |  |
| C=CCN1C(=O)/C(=C\c2cc3ccccc3n2Cc2ccc([N+](=O)[O-])cc2)C(=O)NC1=S | 69 | 33 |  |
| COc1ccc(/C=C2\SC(=S)N(N)C2=O)cc1 | 155 |  |  |
| CCN1C(=O)/C(=C/c2cccc3ccccc23)SC1=S | 200 |  |  |
| N=C1NC(=O)/C(=C/c2ccc(-c3ccc([N+](=O)[O-])cc3Br)o2)S1 | 85 | 13 |  |
| COc1cc(OC)c(OC)cc1/C=N/n1c(S)nnc1-c1ccc(C)cc1 | > 200 | 18 |  |
| Cc1ccc(S(=O)(=O)N2C(=O)/C(=C3\SC(=S)NC3=O)c3ccccc32)cc1 | 70 | 25 |  |
| NNC(=O)c1cc2ccccc2cc1NS(=O)(=O)c1ccccc1 | 5 | 33 | inhibition (Salmonella typhimurium): inactive; inhibition (Pseudomonas aeruginosa): inactive; inhibition (Carnobacterium divergens): inactive; inhibition (Escherichia coli): inactive; inhibition (Staphylococcus aureus): inactive |

| Structure (SMILES) | IC50 ([1]; read-out: IC50) [µM] | inhibition [2] [%] | also measured |
| --- | --- | --- | --- |
| O=C1OC(c2ccccc2Cl)=N/C1=C/c1ccc(OC(=O)c2ccccc2Cl)c(O)c1 | 81 | 30 |  |
| Cc1ccc(N2C(=O)/C(=C\c3cc4ccccc4[nH]3)C(=O)NC2=S)cc1 | 164 | 16 |  |
| CC(=O)NN1C(=O)/C(=C/c2ccccc2)SC1=S |  |  | IC50 [1]: Not Active |
| COc1ccc(/C=C2\SC(=S)NC2=O)cc1 | 142 |  |  |
| CC(=O)NN1C(=O)/C(=C/c2ccc(-c3ccc([N+](=O)[O-])cc3)o2)SC1=S | 73 |  |  |
| CC(=O)/N=C1\NC(=O)/C(=C/c2ccc(-c3ccc([N+](=O)[O-])cc3)o2)S1 | 78 | 52 |  |
| Cc1ccc(NC(=O)/C(C#N)=C/c2ccc(N(C)C)o2)cc1C | > 200 | 14 |  |
| O=C1NC(=S)S/C1=C\c1ccc(Cl)cc1 | > 200 |  |  |
| O=C1NC(=S)S/C1=C\c1cccc2ccccc12 |  |  | IC50 [1]: Not Active |
| COc1cc(-c2nnc(SCC(=O)c3ccc(F)cc3)n2-c2ccccc2)cc(OC)c1OC | > 200 | 14 |  |
| CCOC(=O)C1=C(Nc2ccc(OC)cc2)S/C(=C\c2ccc(N(C)C)cc2)C1=O | > 200 | 22 |  |
| O=C1NC(=S)S/C1=C\c1ccccc1[N+](=O)[O-] |  |  | IC50 [1]: Not Active |
| Cc1nc(C)c(C(=O)/C=C2/Nc3ccccc3NC2=O)s1 | 56 | 18 |  |
| NN1C(=O)/C(=C/c2ccccc2)SC1=S |  |  | IC50 [1]: Not Active |
| O=C1OC(c2ccccc2)=C/C1=N\Nc1ccccc1C(=O)O | 39 | 16 | inhibition (Salmonella typhimurium): inactive; inhibition (Pseudomonas aeruginosa): inactive; inhibition [4]: Active; inhibition (Carnobacterium divergens): inactive; inhibition (Escherichia coli): inactive; inhibition (Staphylococcus aureus): inactive |
| Cc1[nH]n(-c2ccccc2)c(=O)c1C=C1C(=O)N(C)C(=O)N(C)C1=O | 45 | 20 | inhibition [4]: Active |
| COc1ccc(/C=C2\SC(=S)N(NC(C)=O)C2=O)cc1 | > 200 |  |  |
| CCN1C(=O)/C(=C/c2ccc(OC)cc2)SC1=S | > 200 |  |  |
| CCN1C(=O)/C(=C/c2ccccc2)SC1=S | > 200 |  |  |
| O=C1NC(=S)N(c2cccc(Br)c2)C(=O)/C1=C\c1ccco1 | > 200 | 17 |  |
| O=C(N/N=C/c1ccc(O)cc1O)c1[nH]c2ccc([N+](=O)[O-])cc2c1-c1ccccc1 | 45 | 15 |  |
| C=C(C)COc1ccc2c(c1)oc(=O)c1cc(OC)ccc12 | > 200 | 25 |  |

| Structure (SMILES) | IC50 ([1]; read-out: IC50) [µM] | inhibition [2] [%] | also measured |
| --- | --- | --- | --- |
| CCOC(=O)C1=C(Nc2ccc([N+](=O)[O-])cc2)S/C(=C\c2ccc(N(C)C)cc2)C1=O | 141 | 19 |  |
| O=C1/C(=C/c2cn(-c3ccccc3)nc2-c2cccs2)SC(=S)N1C1CCS(=O)(=O)C1 (stereo unspecified) | 117 | 13 |  |
| Cc1ccsc1/C=C1\SC(=S)N(CC2CCCO2)C1=O (stereo unspecified) | > 200 | 14 |  |
| COc1ccc(N2C(=O)NC(=O)/C(=C/c3ccc(-c4cccc(Cl)c4)o3)C2=O)cc1 | 42 | 20 |  |
| O/C(=C\c1nc2ccccc2nc1O)c1cccs1 | 31 | 15 |  |
| CC(=O)NN1C(=O)/C(=C/c2ccc(Cl)cc2)SC1=S |  |  | IC50 [1]: Not Active |
| Cc1c(C(=O)NC(=S)Nc2ccc3oc(-c4ccccc4Cl)nc3c2)oc2ccccc12 | 83 | 19 |  |
| CC(=O)NN1C(=O)/C(=C/c2ccc(Br)o2)SC1=S | 41 | 13 | inhibition [4]: Active |
| CCN1C(=O)/C(=C/c2ccccc2O)SC1=S | > 200 |  |  |
| Cc1ccc(C2=NC(=O)/C(=C/c3cc4c(cc3Br)OCO4)S2)cc1 | 130 | 13 |  |
| O=C(N/N=C/c1ccc(F)cc1)c1cc(-c2ccc3ccccc3c2)n[nH]1 | 161 | 14 |  |
| C=CCN1C(=O)NC(=O)/C(=C/c2ccc(-c3ccc(C(=O)OCC)cc3)o2)C1=O | > 200 | 16 |  |
| COc1ccc(/C=C2\SC(=S)NC2=O)cc1I | 180 | 29 |  |
| C=CCN1C(=O)/C(=C\c2cc3ccccc3n2C)C(=O)NC1=S | 75 | 35 |  |
| NN1C(=O)/C(=C/c2ccc(Cl)cc2)SC1=S |  |  | IC50 [1]: Not Active |
| N/C(=N\[N+](=O)[O-])N/N=C\c1ccc(-c2cccc([N+](=O)[O-])c2)o1 | > 200 | 13 |  |
| CN1C(=O)/C(=C/c2cc3ccccc3n2CC(=O)O)C(=O)N(c2ccc(Cl)cc2)C1=O | 65 | 14 |  |
| Cc1ccc(N2C(=O)/C(=C\c3cc4ccccc4n3CC(=O)O)C(=O)N(C)C2=O)cc1 | 37 | 17 |  |
| Cc1cc(C=C2C(=O)NC(=S)NC2=O)c(C)n1C | 25 | 15 | inhibition (Salmonella typhimurium): inactive; inhibition (Pseudomonas aeruginosa): inactive; inhibition [4]: Active; inhibition (Carnobacterium divergens): inactive; inhibition (Escherichia coli): inactive; inhibition (Staphylococcus aureus): inactive |
| O=C(Cn1c(/C=C2/C(=O)NC(=O)N(c3cccc(F)c3)C2=O)cc2ccccc21)Nc1ccccc1 | 52 | 18 |  |

Source: ChEMBL document CHEMBL1157640, “Exploration of inhibitors for diaminopimelate aminotransferase” (Bioorg Med Chem, 2010)
